Results on 5 molecules are retold here after ChEMBL document CHEMBL1130195, “6-Chloro-5-methyl-1-[[2-[(2-methyl-3-pyridyl)oxy]-5-pyridyl]carbamoyl]- indoline (SB-242084): the first selective and brain penetrant 5-HT2C receptor antagonist” (J Med Chem, 1997).

Test [1] has as its target T1, 5-hydroxytryptamine receptor 2C (Homo sapiens, UniProt P28335).
T1 sequence (P28335 whole entry): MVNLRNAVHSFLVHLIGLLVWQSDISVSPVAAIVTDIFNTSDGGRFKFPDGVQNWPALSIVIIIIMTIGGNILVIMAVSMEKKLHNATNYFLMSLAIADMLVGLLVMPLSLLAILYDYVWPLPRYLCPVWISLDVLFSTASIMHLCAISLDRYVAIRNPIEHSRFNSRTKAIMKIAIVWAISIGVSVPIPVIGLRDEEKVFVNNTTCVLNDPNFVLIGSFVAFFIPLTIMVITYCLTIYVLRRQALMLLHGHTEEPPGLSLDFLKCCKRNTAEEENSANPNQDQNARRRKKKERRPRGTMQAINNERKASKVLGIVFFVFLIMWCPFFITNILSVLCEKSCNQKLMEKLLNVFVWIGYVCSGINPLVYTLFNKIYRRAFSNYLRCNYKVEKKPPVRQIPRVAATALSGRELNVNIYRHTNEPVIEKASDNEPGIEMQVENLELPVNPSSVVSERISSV
Description: Displacement of [3H]mesulergine from 5-hydroxytryptamine 2C receptor expressed in HEK 293 cells. It is filed as cell-based, HEK293. The gist of the method: (§1)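 Human cloned receptors expressed in HEK 293 cells. Radioligands: [3H]5-HT for 5-HT2B, [3H]ketanserin for 5-HT2A, [3H]mesulergine for 5-HT2C. Each value is the mean of at least two determinations, each within 0.2 log unit of the mean.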

Test [2] concerns the target 5-hydroxytryptamine receptor 2A (Homo sapiens, UniProt P28223). Description: Displacement of [3H]ketanserin from 5-hydroxytryptamine 2A receptor expressed in HEK 293 cells. It counts as cell-based, HEK293. The gist of the method: as §1
A further test deals with Rattus norvegicus. Description: Mean dose required to reverse m-chlorophenyl-piperazine (mCPP) induced hypolocomotion (7 mg/kg ip administered 30 min pretest). It is filed as functional. As to conditions: 0.5 h, read-out: ID50 (the source's name). The gist of the method:
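Test compound given orally. Hypolocomotion was induced by mCPP, 7 mg/kg ip, 30 min pretest. The ID50 is the dose reversing hypolocomotion by 50%, reported as mean with confidence limits.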

Test [3] addresses Serotonin 2 receptors; 5-HT2a & 5-HT2c (Homo sapiens) (UniProt P28223+P28335). The experiment in a line: Selectivity for 5-HT2C over 5-HT2A receptor. It is filed as protein assay.
The target in a further test is Cytochrome P450 2C9 (Homo sapiens, UniProt P11712). Description: Inhibition of heterologously expressed human Cytochrome P450 2C9 at 100 uM. It counts as ADME.
The target of test [4] is T2, Cytochrome P450 3A4 (Homo sapiens, UniProt P08684). The experiment in a line: Inhibition of heterologously expressed human Cytochrome P450 3A at 1 uM.
In test [5] the target is 5-hydroxytryptamine receptor 2B (Homo sapiens, UniProt P41595). Description: Displacement of [3H]5-HT from 5-hydroxytryptamine 2B receptor expressed in HEK 293 cells. It is filed as cell-based, HEK293. In outline: as §1
A general note: Displacement assays read how much labelled ligand stays bound in the presence of the test substance.

Another test has as its target T3, Cytochrome P450 1A2 (Homo sapiens, UniProt P05177).
T3 sequence (P05177 whole entry): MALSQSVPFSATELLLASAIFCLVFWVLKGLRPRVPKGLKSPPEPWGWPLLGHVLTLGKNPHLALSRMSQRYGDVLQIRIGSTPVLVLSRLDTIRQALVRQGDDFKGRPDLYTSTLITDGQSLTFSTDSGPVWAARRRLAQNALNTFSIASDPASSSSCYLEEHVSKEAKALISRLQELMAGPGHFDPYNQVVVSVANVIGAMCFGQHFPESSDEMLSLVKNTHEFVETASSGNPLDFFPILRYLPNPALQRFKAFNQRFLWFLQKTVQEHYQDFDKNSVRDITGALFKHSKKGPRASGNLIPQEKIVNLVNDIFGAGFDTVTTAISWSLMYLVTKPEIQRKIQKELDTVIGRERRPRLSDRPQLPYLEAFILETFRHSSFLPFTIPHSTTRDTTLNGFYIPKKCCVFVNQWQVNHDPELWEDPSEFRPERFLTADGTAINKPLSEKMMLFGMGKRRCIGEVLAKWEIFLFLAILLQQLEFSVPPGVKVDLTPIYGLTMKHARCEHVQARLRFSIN
The experiment in a line: Inhibition of heterologously expressed human Cytochrome P450 1A2 at 500 uM. It is filed as ADME.

A further test deals with Cytochrome P450 2D6 (Homo sapiens, UniProt P10635). The experiment in a line: Inhibition of heterologously expressed human Cytochrome P450 2D6 at 10 uM. It is filed as ADME.
For test [6], the target named is Cytochrome P450 2C19 (Homo sapiens) (UniProt P33261). Description: Inhibition of heterologously expressed human Cytochrome P450 2C19 at 100 uM.
For test [7], the target named is T2, Cytochrome P450 3A4. The experiment in a line: Inhibition of heterologously expressed human Cytochrome P450 3A at 1 uM. It counts as ADME.
In test [8] the target is Cytochrome P450 2C19 (Homo sapiens) (UniProt P33261). Description: Inhibition of heterologously expressed human Cytochrome P450 2C19 at 100 uM. The source holds these as a separate data set.

Usually Ki stands for the equilibrium dissociation constant of an inhibitor or competing ligand from its target. One may read the IC50 as the concentration that inhibits the measured activity by half. A low value points to greater potency.

Cytochrome P450 2C9, sequence (P11712 whole entry): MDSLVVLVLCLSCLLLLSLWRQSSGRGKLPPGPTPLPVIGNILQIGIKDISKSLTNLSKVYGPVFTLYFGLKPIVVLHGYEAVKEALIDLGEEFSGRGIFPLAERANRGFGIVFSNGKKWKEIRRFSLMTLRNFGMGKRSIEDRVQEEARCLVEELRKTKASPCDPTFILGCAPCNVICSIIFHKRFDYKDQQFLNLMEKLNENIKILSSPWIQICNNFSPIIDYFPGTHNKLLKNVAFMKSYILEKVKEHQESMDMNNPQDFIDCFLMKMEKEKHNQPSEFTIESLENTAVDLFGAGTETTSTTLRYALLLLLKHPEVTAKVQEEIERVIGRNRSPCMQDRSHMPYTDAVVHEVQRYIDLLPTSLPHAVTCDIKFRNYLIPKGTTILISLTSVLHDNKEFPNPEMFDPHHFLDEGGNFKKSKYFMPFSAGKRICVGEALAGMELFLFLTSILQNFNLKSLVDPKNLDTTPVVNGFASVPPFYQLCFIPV
Cytochrome P450 2D6, sequence (P10635 whole entry): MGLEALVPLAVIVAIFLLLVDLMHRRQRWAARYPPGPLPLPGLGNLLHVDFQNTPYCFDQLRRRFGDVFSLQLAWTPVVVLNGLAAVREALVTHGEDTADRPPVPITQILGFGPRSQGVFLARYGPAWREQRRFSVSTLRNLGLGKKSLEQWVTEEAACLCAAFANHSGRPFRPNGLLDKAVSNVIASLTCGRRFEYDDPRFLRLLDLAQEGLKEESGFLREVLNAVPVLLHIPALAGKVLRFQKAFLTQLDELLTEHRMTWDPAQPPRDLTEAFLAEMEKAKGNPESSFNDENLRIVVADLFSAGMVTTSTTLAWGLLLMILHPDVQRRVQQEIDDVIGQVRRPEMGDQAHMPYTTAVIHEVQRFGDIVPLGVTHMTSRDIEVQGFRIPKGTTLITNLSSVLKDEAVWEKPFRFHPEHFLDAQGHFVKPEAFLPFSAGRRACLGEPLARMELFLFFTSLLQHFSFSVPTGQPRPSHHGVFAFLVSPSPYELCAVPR
Serotonin 2 receptors; 5-HT2a & 5-HT2c (Homo sapiens), sequence (P28223 whole entry, looked up, one chain of several): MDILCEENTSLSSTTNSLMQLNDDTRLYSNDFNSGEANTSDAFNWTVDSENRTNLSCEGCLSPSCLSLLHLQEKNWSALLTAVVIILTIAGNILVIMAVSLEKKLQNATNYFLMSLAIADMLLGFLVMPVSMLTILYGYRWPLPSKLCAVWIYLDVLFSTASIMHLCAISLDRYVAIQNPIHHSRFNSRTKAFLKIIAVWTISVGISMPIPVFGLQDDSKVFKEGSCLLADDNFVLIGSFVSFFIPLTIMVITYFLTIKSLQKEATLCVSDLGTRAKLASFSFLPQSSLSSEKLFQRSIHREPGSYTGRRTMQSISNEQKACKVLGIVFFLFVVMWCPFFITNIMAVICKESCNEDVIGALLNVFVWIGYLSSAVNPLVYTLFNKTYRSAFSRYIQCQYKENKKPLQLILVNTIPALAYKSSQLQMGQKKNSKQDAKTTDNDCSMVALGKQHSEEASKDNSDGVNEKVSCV
5-hydroxytryptamine receptor 2A, sequence (P28223 whole entry): as the sequence (P28223 whole entry, looked up, one chain of several) above
5-hydroxytryptamine receptor 2B, sequence (P41595 whole entry): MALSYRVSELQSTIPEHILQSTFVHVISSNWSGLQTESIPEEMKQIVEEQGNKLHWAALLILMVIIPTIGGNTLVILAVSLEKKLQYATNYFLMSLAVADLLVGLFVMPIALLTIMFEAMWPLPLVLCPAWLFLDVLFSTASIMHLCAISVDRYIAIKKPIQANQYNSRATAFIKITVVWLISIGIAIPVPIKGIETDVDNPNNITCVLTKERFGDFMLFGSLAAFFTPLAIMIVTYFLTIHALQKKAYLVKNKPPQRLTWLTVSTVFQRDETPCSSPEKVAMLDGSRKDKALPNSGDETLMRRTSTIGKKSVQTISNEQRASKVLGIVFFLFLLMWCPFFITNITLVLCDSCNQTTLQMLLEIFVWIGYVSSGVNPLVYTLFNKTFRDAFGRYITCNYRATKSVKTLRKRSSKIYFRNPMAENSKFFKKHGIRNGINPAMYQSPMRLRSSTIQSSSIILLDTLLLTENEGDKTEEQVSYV
T2 sequence (P08684 whole entry): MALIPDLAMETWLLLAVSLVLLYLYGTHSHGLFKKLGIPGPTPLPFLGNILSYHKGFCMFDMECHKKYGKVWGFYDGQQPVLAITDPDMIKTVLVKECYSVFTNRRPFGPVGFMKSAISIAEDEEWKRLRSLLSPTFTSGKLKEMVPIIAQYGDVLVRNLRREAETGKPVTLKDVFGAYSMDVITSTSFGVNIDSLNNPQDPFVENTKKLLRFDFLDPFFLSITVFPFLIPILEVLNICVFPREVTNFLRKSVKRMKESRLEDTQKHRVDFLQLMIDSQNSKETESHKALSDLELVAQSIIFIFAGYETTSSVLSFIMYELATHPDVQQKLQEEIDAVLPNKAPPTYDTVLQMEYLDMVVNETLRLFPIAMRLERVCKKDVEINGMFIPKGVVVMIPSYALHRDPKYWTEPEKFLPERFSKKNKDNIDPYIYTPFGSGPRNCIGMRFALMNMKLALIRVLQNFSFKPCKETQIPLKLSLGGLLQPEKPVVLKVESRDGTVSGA
Cytochrome P450 2C19 (Homo sapiens), sequence (P33261 whole entry, looked up): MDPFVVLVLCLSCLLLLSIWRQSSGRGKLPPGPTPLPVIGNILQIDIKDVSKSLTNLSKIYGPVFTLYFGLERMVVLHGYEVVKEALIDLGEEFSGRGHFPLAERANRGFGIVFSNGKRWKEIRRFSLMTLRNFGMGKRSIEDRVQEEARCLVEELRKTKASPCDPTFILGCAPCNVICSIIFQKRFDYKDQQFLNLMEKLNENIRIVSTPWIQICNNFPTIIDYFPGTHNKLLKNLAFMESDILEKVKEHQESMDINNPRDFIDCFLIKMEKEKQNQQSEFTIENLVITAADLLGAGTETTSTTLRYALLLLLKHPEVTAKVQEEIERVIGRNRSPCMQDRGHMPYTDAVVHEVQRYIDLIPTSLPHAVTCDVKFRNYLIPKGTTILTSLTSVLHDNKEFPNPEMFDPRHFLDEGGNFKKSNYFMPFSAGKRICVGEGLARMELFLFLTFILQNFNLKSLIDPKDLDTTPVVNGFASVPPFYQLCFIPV

As to `CSc1cc2c(cc1Cl)N(C(=O)Nc1cccnc1)CC2`, the values for the Ki in test [1] and in test [2] were 6.31 nM and 2510 nM, respectively. In addition, the ED50 in the test on Rattus norvegicus was determined as 10 mg/kg. The Selectivity ratio in test [3] amounted to 420.

As for `CSc1cc2c(cc1C(F)(F)F)N(C(=O)Nc1cccnc1)CC2`, the Ki in test [1] is 2.51 nM; in [5] it was 12.6 nM; in test [2], 398 nM. Moreover, the IC50 is over 100000 nM on Cytochrome P450 2C9, over 100000 nM against Cytochrome P450 3A4 [4], 13 nM at Cytochrome P450 1A2 and 110 nM at Cytochrome P450 2D6. Further, in the test on Rattus norvegicus, the ED50 is 1.5 mg/kg.

With `Cc1cc2c(cc1Cl)N(C(=O)Nc1cccnc1)CC2`, the Ki in [1] was 6.31 nM; in test [2] it was 158 nM. In addition, in the test with Rattus norvegicus, the ED50 worked out at 0.6 mg/kg. The Selectivity ratio in test [3] was found to be 30.

Consider `Cc1cc2c(cc1Cl)N(C(=O)Nc1ccc(Oc3cccnc3C)nc1)CC2` [SB-242084], for which the IC50 (in [6]; at Cytochrome P450 2C9; against Cytochrome P450 3A4 [7]; against Cytochrome P450 1A2; on Cytochrome P450 2D6) was over 100000 nM in each case. The figures for the Ki in test [1], in [5] and in [2] were 1 nM, 100 nM and 158 nM, respectively. Besides, the ED50 with Rattus norvegicus was 2 mg/kg. In addition, the Selectivity ratio in [3] is 160.

Consider `Cn1ccc2cc3c(cc21)CCN3C(=O)Nc1cccnc1`, for which the IC50 in [8] is over 100000 nM; against Cytochrome P450 2C9 it was over 100000 nM; against Cytochrome P450 1A2 it was 50 nM; against Cytochrome P450 2D6, 30000 nM. Also, the inhibition constant Ki in [5] is 25.1 nM; in test [2], 2000 nM. The ED50 in the test on Rattus norvegicus was 5.5 mg/kg.
